According to ChEMBL document CHEMBL3822431, “Hydroxychalcone inhibitors of Streptococcus mutans glucosyl transferases and biofilms as potential anticaries agents” (Bioorg Med Chem Lett, 2016):
Calls of active or inactive are those of the source. No cut-off for these calls is given here.

What was measured:
[1] = molecular target: T1, Glucosyltransferase-SI (Streptococcus mutans serotype c (strain ATCC 700610 / UA159)) (UniProt P13470); test: Inhibition of Wild-type Streptococcus mutans UA159 glucosyltransferase C at 50 uM by zymography
T1 sequence (whole entry): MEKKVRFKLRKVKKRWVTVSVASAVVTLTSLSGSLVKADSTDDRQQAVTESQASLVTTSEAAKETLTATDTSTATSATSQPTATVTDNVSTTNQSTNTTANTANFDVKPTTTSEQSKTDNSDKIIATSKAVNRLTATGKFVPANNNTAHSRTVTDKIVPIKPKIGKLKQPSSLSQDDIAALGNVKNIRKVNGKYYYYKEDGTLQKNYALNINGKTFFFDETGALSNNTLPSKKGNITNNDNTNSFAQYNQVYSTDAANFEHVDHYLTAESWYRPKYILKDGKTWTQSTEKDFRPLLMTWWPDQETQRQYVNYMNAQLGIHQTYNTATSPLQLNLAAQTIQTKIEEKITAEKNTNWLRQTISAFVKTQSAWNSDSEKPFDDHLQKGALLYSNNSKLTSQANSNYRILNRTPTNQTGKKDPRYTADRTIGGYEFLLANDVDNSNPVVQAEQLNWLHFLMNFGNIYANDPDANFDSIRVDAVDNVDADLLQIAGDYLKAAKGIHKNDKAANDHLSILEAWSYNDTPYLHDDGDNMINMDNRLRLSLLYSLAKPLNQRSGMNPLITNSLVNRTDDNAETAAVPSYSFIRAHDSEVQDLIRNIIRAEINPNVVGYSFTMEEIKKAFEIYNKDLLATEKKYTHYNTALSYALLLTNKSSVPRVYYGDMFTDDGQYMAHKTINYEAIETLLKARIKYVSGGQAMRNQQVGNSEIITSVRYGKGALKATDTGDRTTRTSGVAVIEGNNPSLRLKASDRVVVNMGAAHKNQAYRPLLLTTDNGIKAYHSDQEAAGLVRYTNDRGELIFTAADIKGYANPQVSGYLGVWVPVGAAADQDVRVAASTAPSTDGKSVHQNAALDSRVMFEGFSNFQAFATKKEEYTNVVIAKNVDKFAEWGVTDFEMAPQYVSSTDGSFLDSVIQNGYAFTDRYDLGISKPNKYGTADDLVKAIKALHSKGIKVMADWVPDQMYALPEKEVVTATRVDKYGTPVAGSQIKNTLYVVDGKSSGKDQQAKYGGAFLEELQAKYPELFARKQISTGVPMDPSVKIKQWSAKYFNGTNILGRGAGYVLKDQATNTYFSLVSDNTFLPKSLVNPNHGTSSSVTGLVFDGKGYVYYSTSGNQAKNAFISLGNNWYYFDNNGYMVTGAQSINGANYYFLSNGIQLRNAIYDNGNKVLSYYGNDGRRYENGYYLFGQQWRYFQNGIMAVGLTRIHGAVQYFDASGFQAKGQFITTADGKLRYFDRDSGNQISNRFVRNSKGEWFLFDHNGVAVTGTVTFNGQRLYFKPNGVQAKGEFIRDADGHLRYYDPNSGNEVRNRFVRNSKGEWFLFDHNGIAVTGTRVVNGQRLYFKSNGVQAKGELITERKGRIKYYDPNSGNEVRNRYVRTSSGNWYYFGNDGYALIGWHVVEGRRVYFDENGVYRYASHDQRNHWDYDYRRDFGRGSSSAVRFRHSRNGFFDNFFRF
Procedure, shortened: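 Compound (50 µM) added to overnight S. mutans UA159 wild-type cultures; Gtfs concentrated from supernatants, run on duplicate SDS-PAGE; second gel used for zymogram, glucan band intensity taken as Gtf activity.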

[2] = molecular target: T2, Glucosyltransferase-S (Streptococcus mutans serotype c (strain ATCC 700610 / UA159)) (UniProt P49331); test: Inhibition of Wild-type Streptococcus mutans UA159 glucosyltransferase D at 50 uM by coomassie blue staining based SDS-PAGE method
T2 sequence (whole entry): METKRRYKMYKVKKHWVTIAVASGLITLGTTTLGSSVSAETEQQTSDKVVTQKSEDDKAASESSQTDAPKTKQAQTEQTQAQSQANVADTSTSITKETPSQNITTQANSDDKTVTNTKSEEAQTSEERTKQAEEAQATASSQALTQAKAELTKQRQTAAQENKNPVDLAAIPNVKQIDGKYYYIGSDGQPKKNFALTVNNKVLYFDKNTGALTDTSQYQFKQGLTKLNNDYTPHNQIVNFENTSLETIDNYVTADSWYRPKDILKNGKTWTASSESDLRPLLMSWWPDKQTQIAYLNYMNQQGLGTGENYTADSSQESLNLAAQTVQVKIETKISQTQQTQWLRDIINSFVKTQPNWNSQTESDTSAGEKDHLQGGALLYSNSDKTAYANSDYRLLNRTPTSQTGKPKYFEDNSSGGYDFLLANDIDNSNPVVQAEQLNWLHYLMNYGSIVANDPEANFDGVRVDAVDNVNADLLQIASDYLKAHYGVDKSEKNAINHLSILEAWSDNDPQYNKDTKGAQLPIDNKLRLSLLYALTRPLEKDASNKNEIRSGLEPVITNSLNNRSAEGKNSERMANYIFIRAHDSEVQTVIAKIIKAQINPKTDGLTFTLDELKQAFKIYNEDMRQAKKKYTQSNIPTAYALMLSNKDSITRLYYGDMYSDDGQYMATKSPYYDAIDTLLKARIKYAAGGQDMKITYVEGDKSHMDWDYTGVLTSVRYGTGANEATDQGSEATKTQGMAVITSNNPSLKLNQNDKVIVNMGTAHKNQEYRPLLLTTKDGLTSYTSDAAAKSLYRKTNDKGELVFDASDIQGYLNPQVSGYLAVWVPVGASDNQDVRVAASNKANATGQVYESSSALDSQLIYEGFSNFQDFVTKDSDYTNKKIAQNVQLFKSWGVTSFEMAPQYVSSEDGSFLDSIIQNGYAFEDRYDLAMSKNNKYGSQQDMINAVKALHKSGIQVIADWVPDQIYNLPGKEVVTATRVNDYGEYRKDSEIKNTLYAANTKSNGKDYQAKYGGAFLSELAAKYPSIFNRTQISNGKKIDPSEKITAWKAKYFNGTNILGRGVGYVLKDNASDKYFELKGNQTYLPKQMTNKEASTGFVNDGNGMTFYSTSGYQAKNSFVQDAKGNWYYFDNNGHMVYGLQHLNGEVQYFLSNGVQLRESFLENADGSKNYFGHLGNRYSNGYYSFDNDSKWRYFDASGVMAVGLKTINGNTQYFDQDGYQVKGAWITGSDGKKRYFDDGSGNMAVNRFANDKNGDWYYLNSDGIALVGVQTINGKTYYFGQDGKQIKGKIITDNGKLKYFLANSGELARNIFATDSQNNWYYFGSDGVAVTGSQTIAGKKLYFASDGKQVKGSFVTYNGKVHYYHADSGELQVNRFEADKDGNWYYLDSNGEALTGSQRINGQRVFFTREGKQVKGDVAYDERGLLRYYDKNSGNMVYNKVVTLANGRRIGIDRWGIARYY
Procedure, shortened: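 Compound (50 µM) added to overnight S. mutans UA159 wild-type cultures; Gtfs collected and concentrated from supernatants, run on SDS-PAGE in duplicate; one gel Coomassie blue stained for protein levels.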

Structure (SMILES)	inhibition [1]	inhibition [2]
O=C(/C=C\c1ccc(O)cc1O)c1cccc(O)c1	Active	Active
O=C(/C=C/c1ccc(O)cc1O)c1ccc(O)cc1	Active	Active
O=C(/C=C\c1ccc(O)cc1O)c1ccc(O)cc1	Active	Active

More lines, now with the values ahead:

inhibition [1]	inhibition [2]	Structure (SMILES)
Active	Active	O=C(/C=C/c1cc(O)c(O)cc1O)c1ccccc1O (stereo in doubt; 18c)
Active	Active	O=C(/C=C/c1ccc(O)cc1O)c1cccc(O)c1 (stereo in doubt; 9a)
